In brackets after ≈: the same amount, converted by molar mass. One block for each molecule: values may come before it. Activity calls are given as the source filed them. No cut-off for these calls is given here. Starred links: 1 amine or outer side, 2 acyl side, 3 side chain; linkers in the order of their positions; H or OH if unused. Non-standard residues stand in square brackets, D forms with d. Residues, ends and D or L forms follow the SMILES beside them. *: point of attachment. 2Nal = N[C@@H](Cc1ccc2ccccc2c1)C(=O)O; Isovaleryl = CC(C)CC(=O)*; CO = O=C([*:1])[*:2]
Experiments:
DCN1-like protein 1 [1] = molecular target: T1, DCN1-like protein 1 (Homo sapiens, UniProt Q96GG9); assay: Binding affinity to biotin labeled recombinant N-terminal His6-tagged human DCN1 (58 to 259 residues) expressed in Escherichia coli Rosetta2 cells by biolayer interferometry analysis
Method in brief: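 Recombinant human DCN1 (58–259) was biotinylated at a 1:1 molar ratio in PBS for 2 h at 4 °C, dialyzed, then loaded on super streptavidin sensors from a 10 μg/mL solution. Blocked streptavidin sensors served as reference.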
Target sequence in this assay (Q96GG9 whole entry, the tested form may be a part): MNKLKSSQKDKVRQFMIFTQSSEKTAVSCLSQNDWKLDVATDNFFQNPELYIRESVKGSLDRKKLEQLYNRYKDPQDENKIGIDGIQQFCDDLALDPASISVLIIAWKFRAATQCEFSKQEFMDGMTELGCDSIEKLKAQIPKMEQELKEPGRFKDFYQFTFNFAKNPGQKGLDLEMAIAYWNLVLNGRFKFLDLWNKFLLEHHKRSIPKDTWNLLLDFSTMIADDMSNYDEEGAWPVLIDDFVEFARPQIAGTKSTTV

DCN1-like protein 1 [2] = molecular target: T1, DCN1-like protein 1; assay: Displacement of (S)-N1-((19S,22S)-26-Amino-19-carbamoyl-1-(3',6'-dihydroxy-3-oxo-3H-spiro[isobenzofuran-1,9'-xanthen]-5-yl)-1,13,21-trioxo-5,8,11-trioxa-2,14,20-triazahexacosan-22-yl)-2-((2S,5S,8S,11S,14S,17S,20S,23S,26S)-2-(3-amino-3-oxopropyl)-5,20-bis(4-aminobutyl)-14-benzyl-23-((S)-sec-butyl)-11-(hydroxymethyl)-8,17-diisobutyl-26-(naphthalen-2-ylmethyl)-4,7,10,13,16,19,22,25,28-nonaoxo-3,6,9,12,15,18,21,24,27-nonaazanonacosanamido)pentanediamide from recombinant N-terminal His6-tagged human DCN1 (58 to 259 residues) expressed in Escherichia coli Rosetta2 cells after 30 mins by fluorescence polarization assay
Target sequence in this assay (Q96GG9 whole entry, the tested form may be a part): as above

DCN1-like protein 1 [3] = molecular target: T1, DCN1-like protein 1; assay: Stabilization of DCN1 in human H2170 cells incubated for 1 hr by cellular thermal shift assay; format: cell-based
Method in brief: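 H2170 cells (5 × 10^5 per sample) given compound or DMSO for 1 h, washed three times in PBS, resuspended in PBS with protease inhibitor, and heated at 53 °C for 3 min. Three liquid-nitrogen freeze/thaw-on-ice cycles followed. DCN1 in the supernatant read by Western blot, with GAPDH as loading control.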
Target sequence in this assay (Q96GG9 whole entry, looked up, the tested form may be a part): as the sequence (Q96GG9 whole entry, the tested form may be a part) above

DCN1-like protein 1 [4] = molecular target: T1, DCN1-like protein 1; assay: Inhibition of DCN1-mediated CUL3 neddylation in human H2170 cells assessed as increase in NRF2 level at 0.1 to 10 uM after 16 hrs by Western blot analysis; format: cell-based
Method in brief: (§1)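 H2170 cells exposed to compound for 16 h, then lysed in Triton X-100 or RIPA buffer with phosphatase inhibitors. Neddylated and unneddylated cullins, NRF2 and CDT1 read by Western blot on whole-cell lysate, with GAPDH as loading control.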
Target sequence in this assay (Q96GG9 whole entry, looked up, the tested form may be a part): as the sequence (Q96GG9 whole entry, the tested form may be a part) above

NCI-H2170 [5] = assay: Effect on DCN1 levels in human NCI-H2170 cells at 5 to 10 uM after 24 hrs by Western blot analysis; format: functional, cell-based
[6] = Equilibrium aqueous solubility of the compound in phosphate buffer of pH 7.4 after 24 hrs by shake-flask method; format: physicochemical
Method in brief: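 Excess solid was suspended in phosphate buffer pH 7.4, sonicated 30 min, then shaken 24 h at room temperature. Suspensions were centrifuged at 15 000 rpm for 15 min and filtered through 0.45 μm membranes. The saturated concentration was read by UV at each compound's absorption maximum, found by spectrum scan.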

DCN1-like protein 1 [7] = molecular target: T1, DCN1-like protein 1; assay: Inhibition of DCN1-mediated CUL1 neddylation in human H2170 cells at 10 uM after 16 hrs by Western blot analysis; format: cell-based; method in brief: as §1
Target sequence in this assay (Q96GG9 whole entry, looked up, the tested form may be a part): as the sequence (Q96GG9 whole entry, the tested form may be a part) above

DCN1-like protein 1 [8] = molecular target: T1, DCN1-like protein 1; assay: Inhibition of DCN1-mediated CUL4B neddylation in human H2170 cells at 0.1 to 10 uM after 16 hrs by Western blot analysis; format: cell-based; method in brief: as §1
Target sequence in this assay (Q96GG9 whole entry, looked up, the tested form may be a part): as the sequence (Q96GG9 whole entry, the tested form may be a part) above

DCN1-like protein 1 [9] = molecular target: T1, DCN1-like protein 1; assay: Inhibition of DCN1-mediated CUL4A neddylation in human H2170 cells at 0.1 to 10 uM after 16 hrs by Western blot analysis; format: cell-based; method in brief: as §1
Target sequence in this assay (Q96GG9 whole entry, looked up, the tested form may be a part): as the sequence (Q96GG9 whole entry, the tested form may be a part) above

DCN1-like protein 1 [10] = molecular target: T1, DCN1-like protein 1; assay: Inhibition of DCN1-mediated CUL3 neddylation in human H2170 cells after 16 hrs by Western blot analysis; format: cell-based; method in brief: as §1
Target sequence in this assay (Q96GG9 whole entry, looked up, the tested form may be a part): as the sequence (Q96GG9 whole entry, the tested form may be a part) above

DCN1-like protein 1 [11] = molecular target: T1, DCN1-like protein 1; assay: Inhibition of DCN1-mediated CUL4A neddylation in human H2170 cells assessed as increase in CDT1 level at 0.1 to 10 uM after 16 hrs by Western blot analysis; format: cell-based; method in brief: as §1
DCN1-like protein 1 [12] = molecular target: T1, DCN1-like protein 1; assay: Inhibition of DCN1-mediated CUL2 neddylation in human H2170 cells at 0.1 to 10 uM after 16 hrs by Western blot analysis; format: cell-based; method in brief: as §1
DCN1-like protein 1 [13] = molecular target: T1, DCN1-like protein 1; assay: Binding affinity to biotin labeled recombinant N-terminal His6-tagged human DCN1 (58 to 259 residues) expressed in Escherichia coli Rosetta2 cells assessed as association rate constant by biolayer interferometry analysis
Method in brief: (§2)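 Biotinylated DCN1 (1:1 molar biotin reagent, 4 °C 2 h, dialysed) loaded on super streptavidin sensors from 10 μg/mL to 11−12 nm response; blocked streptavidin sensors as reference. Run at 30 °C, 1000 rpm, in PBS with 0.1% BSA, 0.01% Tween-20, 2% DMSO; 10 min baseline wash. kon/koff from 1:1 binding model fits; two independent experiments.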

DCN1-like protein 1 [14] = molecular target: T1, DCN1-like protein 1; assay: Binding affinity to biotin labeled recombinant N-terminal His6-tagged human DCN1 (58 to 259 residues) expressed in Escherichia coli Rosetta2 cells assessed as dissociation rate constant by biolayer interferometry analysis; method in brief: as §2
DCN1-like protein 1 [15] = molecular target: T1, DCN1-like protein 1; assay: Inhibition of DCN1-mediated CUL5 neddylation in human H2170 cells at 0.1 to 10 uM after 16 hrs by Western blot analysis; format: cell-based; method in brief: as §1
DCN1-like protein 1 [16] = molecular target: T1, DCN1-like protein 1; assay: Inhibition of DCN1 interaction with UBC12 protein in human H2170 cell lysate after 24 hrs by immunoprecipitation assay
Method in brief: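 Endogenous DCN1 pulled down from precleared lysates of treated cells with DCN1 antibody for 3 h, then protein A&G beads at 4 °C overnight with rotation. Beads washed three times in lysis buffer, complexes resolved by SDS−PAGE and immunoblotted.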

NCI-H2170 [17] = assay: Effect on UBC12 levels in human NCI-H2170 cells at 5 to 10 uM after 24 hrs by Western blot analysis; format: functional, cell-based
DCN1-like protein 1 [18] = molecular target: T1, DCN1-like protein 1; assay: Inhibition of DCN1-mediated CUL3 neddylation in human SK-MES-1 cells up to 10 uM after 16 hrs by Western blot analysis; format: cell-based

- Kd (DCN1-like protein 1 [1]): 0.0041 µM
Compound: CCC(=O)N[C@@H](Cc1nc2ccc(Cl)cc2s1)C(=O)N[C@H](C(=O)N[C@@H](CCCCN)C(=O)N[C@@H]1CCOc2ccccc21)C1CCCC1

- IC50 (DCN1-like protein 1 [2]): 18.5 µM
- Ki (DCN1-like protein 1 [2]): 4 µM
Compound: CC[C@H](C)[C@H](NC(=O)[C@H](Cc1ccc2ccccc2c1)NC(=O)NC)C(=O)N[C@@H](CCCCN)C(=O)N[C@@H](CC(C)C)C(N)=O ({NHMe-CO}-[2Nal]IKL-NH2)

- IC50 (DCN1-like protein 1 [2]): > 20 µM
Compound: CC[C@H](C)[C@H](NC(=O)[C@H](Cc1ccc2ccccc2c1)NC(=O)CC(C)C)C(=O)N[C@@H](CCCCN)C(=O)N[C@@H](CC(C)C)C(N)=O (Isovaleryl-[2Nal]IKL-NH2)

- Activity (DCN1-like protein 1 [3]): Dose-dependent effect
- inhibition (DCN1-like protein 1 [4]): Active
- solubility thermodynamic at 24 h [6]: 54 µM (≈ 38.5 µg/mL)
- inhibition (DCN1-like protein 1 [7]): Active
- inhibition (DCN1-like protein 1 [8]): inactive
- inhibition (DCN1-like protein 1 [9]): inactive
- inhibition (DCN1-like protein 1 [10]): Dose-dependent effect
- inhibition (DCN1-like protein 1 [11]): inactive
- inhibition (DCN1-like protein 1 [12]): inactive
- K (DCN1-like protein 1 [13]): 2.9 ×10⁵ /M/s
- K (DCN1-like protein 1 [14]): 2 ×10⁻³ /s
- inhibition (DCN1-like protein 1 [15]): inactive
- inhibition (DCN1-like protein 1 [16]): Dose-dependent effect
- Kd (DCN1-like protein 1 [1]): 0.0067 µM
- inhibition (DCN1-like protein 1 [18]): Active
Compound: CCC(=O)N[C@@H](Cc1nc2ccc(Cl)cc2s1)C(=O)N[C@H](C(=O)N[C@@H](CCCCN)C(=O)N[C@@H]1CCOc2ccccc21)C1CCOCC1
- Activity (NCI-H2170 [5]): inactive
- Activity (NCI-H2170 [17]): inactive
